In the EternaBench riboswitch data:

Tested on: MS2 coat protein
Assay: apparent Kd, MS2 coat protein; higher = weaker binding; RNA-MaP array; FMN 200 µM where present
Summary of the method: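 Green signal from SNAP-549-labelled MS2 coat protein was normalised to red-channel RNA signal and to the median Fmax of control clusters. The protein was titrated from 0.7 or 1.5 nM, doubling to 3 µM, without and then with constant ligand, over designs transcribed by stalled E. coli RNA polymerase on Illumina sequencing-chip clusters, in 100 mM Tris-HCl pH 7.5, 80 mM KCl, 4 mM MgCl2, BSA, DTT, yeast tRNA and Tween-20. The apparent Kd is the median of filtered per-cluster binding-curve fits.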

[1] = designed as: OFF switch for flavin mononucleotide, no ligand
[2] = ligand present: flavin mononucleotide, designed as: OFF switch for flavin mononucleotide
[3] = designed as: ON switch for flavin mononucleotide, no ligand
[4] = ligand present: flavin mononucleotide, designed as: ON switch for flavin mononucleotide

Sequence | apparent Kd [1] [nM] | apparent Kd [2] [nM] | apparent Kd [3] [nM] | apparent Kd [4] [nM]
CACGCCUAGGAGAAGGGCCCACUAUAGGGUAAAUGCUGUUCUCACAUGAGGAUCACCCAUGUGCGGCAGGAUAUCCACGCGUAA | 7.28 | 34.6 | – | –
CACUCGUGUCUAGGAUAUGAGUGACAAGCGCGAGAUUUUCUCGGCGCUAGCUCAGAAGGAGACAUGAGGAUCACCCAUGUAAGG | 162 | 12 | – | –
CAGAAGUCAGGAUAUGCAUGGCGGGACUUGCGUCGUGGCGUGCAGAAGGGACAUGAGGAUCACCCAUGUAAAGG | 174 | 300 | – | –
CAGAGACAAGCAGGAUAUCGACACAUGAGGAUCACCCAUGUUCGUAGGAACCUGGGUCAAGUCUGCGAGAAGGGCUCGUCAGUA | 151 | 159 | – | –
CAGAUCGAUGUGAGGAUAUCUGUGUUACCCUGUAAGGAGAAGGCACAUGAGGAUCACCCAUGUGAUUCGGUCCU | 40.4 | 36.3 | – | –
CAGCAAAAGUAGAAGGCAGUACUGAUUCAGUACUGAGGAUAUACAUGAGGAUCACCCAUGUAUUCCAGCUGAAUAAUAAAAUAU | 5.43 | 5.63 | – | –
CAGCGAAAGCUGAAUCUGUAGAGAGAGGAUAUACAUCAUAAGAUGCAUACAUGAGGAUCACCCAUGUAGAAGGCUCUCUACAGU | 5.49 | 6.83 | – | –
CAGCGAAAGUAGAAGGCAGUACUGAUACAGUACUGAGGAUAUACAUGAGGAUCACCCAUGUUCUUCAGCUGGAAAUAAAUAAAA | 8.02 | 124 | – | –
CAGCGAAAGUAGAAGGUAUUAAUUAAAUUUAAAUAAGGAUAUACAUGAGGAUCACCCAUGUCCUUCAGCUGGAUAUAUAUUAAU | 39.1 | 29.1 | – | –
CAGCGCUGUCGAGAGGAUAUGCGGUGAUGGACAUGAGGAUCACCCAUGUAAGCGAUAGCAUUACGGCAGAAGGCUCUGCAGCUGC | – | – | 25.1 | 17.4
CAGCUGAAUGUGAGGAUAUCUAGAGCUGCGGCUCUAGAGAAGGCACAUGAGGAUCACCCAUGUCUCAACAGCUG | 40.7 | 294 | – | –
CAGCUGAAUGUGAGGAUAUCUAGAGCUUCGGCUCUAGAGAAGGCACAUGAGGAUCACCCAUGUCUCAACAGCUG | 39.2 | 296 | – | –
CAGGAUAGAGGAUAUACAUAGAUACAGAUUCAUGUGAUCCUACAUGAGGAUCACCCAUGUAGAAGGCUAACCUG | 288 | 82.2 | – | –
CAGGUAGACUGAGGAUAUACAAAAGACCUAGUCUAUCUAGGUCACAUCACAUGAGGAUCACCCAUGUAGAAGGCAGUCUGCCUG | 16.2 | 27.1 | – | –
CAGGUAGACUGAGGAUAUACAAUAAACAGCUAGUCUAUCUAGCUGCCUACAUGAGGAUCACCCAUGUAGAAGGCAGUCUGCCUG | 16.2 | 16.6 | – | –
CAGGUAGACUGAGGAUAUACAAUAAAGACCUAGUCUAUCUAGGUCUUCACAUGAGGAUCACCCAUGUAGAAGGCAGUCUGCCUG | 19.1 | 38.5 | – | –
CAGGUAGACUGAGGAUAUACACUAAACAGCUAGUCUAUCUAGCUGACCACAUGAGGAUCACCCAUGUAGAAGGCAGUCUGCCUG | 18.1 | 39.2 | – | –
CAGGUAGACUGAGGAUAUACACUAAACAGCUAGUCUAUCUAGCUGAUCACAUGAGGAUCACCCAUGUAGAAGGCAGUCUGCCUG | 19.6 | 56.5 | – | –
CAGUACUGAGGAUAUACAUGAGGAUCACCCAUGUGUCCCUGCUAGGAAACUAGCAAUAGUAGAAGGCAGUACUG | 17.7 | 199 | – | –
CAGUACUGAGGAUAUACAUGAGGAUCACCCAUGUGUCUAAGGUAGGAUACUACCAUUAGUAGAAGGCAGUACUG | 12.4 | 18.1 | – | –
CAGUACUGAGGAUAUACAUGAGGAUCACCCAUGUGUUCCAGCUAGGAAACUUGCAAAAGUAGAAGGCAGUACUG | 12.1 | 30.6 | – | –

Sequence | apparent Kd [1] [nM] | apparent Kd [2] [nM] | apparent Kd [3] [nM] | apparent Kd [4] [nM]
CAGUGUAGUUAGGAUAUCGGGUCGGUUGGGCGCUGAGAAGGAACUACAUGAGGAUCACCCAUGUGGGCUCUUCU | 19.5 | 37.1 | – | –
CAGUUCUGAGGAUAUCCACCCUCCUACAUGAGGAUCACCCAUGUUUCCCUCUGGGUUUUCGGAGAAGGCAGUUAUC | 44.7 | 79.6 | – | –
CAUACACAUGAGGAUCACCCAUGUGAGGAUAUGCGUACGUAAUCCGUAGGAGACGUGCGCAGAAGGCGCGAGGU | 56.6 | 44 | – | –
CAUACACAUGAGGAUCACCCAUGUGAGGAUAUGCGUACGUUGUCCGUAGGCGACGUGCGCAGAAGGCGCGUGUU | 56.9 | 48.3 | – | –
CAUAUCGUACGAGGAUAUAUGAGUCCUACAUGAGGAUCACCCAUGUAGGUGAUCUAACGAGAUUAGUAGAAGGCGUACGAUAUG | – | – | 14.1 | 7.85
CAUGACAAAGGAUAUACAUGAGGAUCACCCAUGUGGUCAUGGAAGUACGUGUUCUCACGUAGAAGGUUGCAGGG | 12.8 | 24.9 | – | –
CAUGUCCUCACAGGAUAUGCAAUGUAUUUCAUUGCAGAAGGGUGAAUACAUGAGGAUCACCCAUGUGGACAUGAUAUAUUUAAU | – | – | 725 | 77.8
CAUGUCCUCACAGGAUAUGCUGGACUUUGUCCAGCAGAAGGGUGAACAUGAGGAUCACCCAUGUUGUGGACAUGUAUAUUUAAG | – | – | 228 | 575
CAUGUCCUCACAGGAUAUGCUGGACUUUGUCCAGCAGAAGGGUGUUAACAUGAGGAUCACCCAUGUGGACAUGAUAUAUUUAAU | – | – | 933 | 69.8
CAUGUGUUAGGAUAUGCACCGAUCUCCGAAAGGAGAUCGGUGCAGAAGGAACAUGAGGAUCACCCAUGUUGAUG | 39.9 | 140 | – | –
CAUUAAUUCAUUAUAGUAAUUAUACAGGAUAUGUAACAUGAGGAUCACCCAUGUAUUCUUGGUUAACAGAAGGGUAUUACUUGU | 17.5 | 27.6 | – | –
CAUUAAUUCAUUAUAGUAAUUAUACAGGAUAUGUUACAUGAGGAUCACCCAUGUAUUCAUGGUAAACAGAAGGGUAAUACAAGA | 13.8 | 16.3 | – | –
CAUUAAUUCAUUAUAUUAAUUUUACAGGAUAUGUAACAUGAGGAUCACCCAUGUAUUCUAGGUUAACAGAAGGGUAUUACUUGU | 28.6 | 22.9 | – | –
CAUUAUUAUCGAGGAUAUCCUAUUGAAAUUCUGGGAGAAGGCGGACUCAACAUGAGGAUCACCCAUGUGGGACGGAUGCUAGGG | 22.9 | 20 | – | –
CAUUCAUGUCUAGGAUAUGAGUGACAAGCGCGAAGUUUUUUCGCCGCUAGCUCAGAAGGAGACAUGAGGAUCACCCAUGUAAGG | 24.1 | 9.96 | – | –
CAUUUGUGAGGAUAUCAGGUGUGCUAGCGUACUGGUACAUCUGAGAAGGCACAUGAGGAUCACCCAUGUUCCUU | 12.8 | 30 | – | –
CCAAGAAUAGGAUAUACACGAUGUCAGCUUCUAUACAUCGCACAUGAGGAUCACCCAUGUAGAAGGGUUCUCUC | 735 | 823 | – | –
CCACCCUGAGGAUAUCCACCCUCAUACAUGAGGAUCACCCAUGUUCAUCCCUGAGUUCCCGGAGAAGGCAGAUUCC | 55.3 | 47.5 | – | –
CCACCUACUGAGGAUAUUGCAUCACCCGACUGAUAAGAAGGCAGAACAUGAGGAUCACCCAUGUGGGUACUCAC | 94 | 103 | – | –
CCACGACCGGAGAAGGCAGUUUGUGGGCCUGUUCCUGUCGGAUACAUGAGGAUCACCCAUGUACCUGAGGAUAUCUGGUCGCAG | 5.52 | 6.07 | – | –
CCAGAGGUCACAGGAUAUGACUCGUCCAAAUGGUCAGAAGGGUGAAUCACAUUAUGUAUACAUGAGGAUCACCCAUGUCCUACG | – | – | 93.2 | 498
